# Measurements taken from ChEMBL document CHEMBL1145959, “Design and synthesis of 8-hydroxy-[1,6]naphthyridines as novel inhibitors of HIV-1 integrase in vitro and in infected cells” (J Med Chem, 2003).
# Experiments:
# [1] = biological target: Human immunodeficiency virus type 1 integrase (Human immunodeficiency virus 1, UniProt Q7ZJM1); assay: Compound was tested for its ability to inhibit the strand transfer of the integration process catalyzed by HIV integrase
# MT4 [2] = assay: Cell culture inhibitory concentration which inhibits 95% spread of HIV infection in cell culture, using HIV-1 IIIB variant and MT-4 T-lymphoid cells; format: functional; conditions: Homo sapiens, read-out: CIC95
# MT4 [3] = assay: Cytotoxicity of compound was determined on MT-4 cells; format: functional, Homo sapiens
# How it was run: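 MT-4 cultures incubated 4 days with inhibitor. Toxicity scored by visual inspection for cytopathic effects: gross morphological changes, altered growth pattern, and metabolic change seen as lack of change in the medium pH indicator. Cell numbers also checked; cells typically double at least 4 times over the 4 days.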
# [4] = Peak plasma level of compound (10 mg/kg) administered orally to rats after 60 min was determined; format: ADME, organism-based; parameters: dose 10 mg/kg, route oral; conditions: rat, po
# How it was run: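 Rats dosed orally at 10 mg/kg as a 3.0 mg/mL aqueous solution with 1% methylcellulose and 1% DMSO. Plasma concentration followed over time, with Cmax taken as the peak plasma level.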
# Sequence of Human immunodeficiency virus type 1 integrase (Q7ZJM1 whole entry): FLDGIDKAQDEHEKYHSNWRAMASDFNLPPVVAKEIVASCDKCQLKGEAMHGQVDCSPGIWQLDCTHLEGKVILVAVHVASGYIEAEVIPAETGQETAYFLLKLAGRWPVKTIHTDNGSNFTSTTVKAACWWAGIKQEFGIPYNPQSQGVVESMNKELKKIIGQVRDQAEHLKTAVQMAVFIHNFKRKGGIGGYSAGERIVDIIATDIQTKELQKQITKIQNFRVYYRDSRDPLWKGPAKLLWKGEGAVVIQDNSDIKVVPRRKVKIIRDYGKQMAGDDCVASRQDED
SMILES,IC50 [1],IC95 (MT4 [2]),Cytotoxicity (MT4 [3]),Cmax [4]
O=C(c1cccc(Cc2ccccc2)c1)c1oc2cccnc2c1O,1 µM,> 50 µM,12.5 µM,
O=C(c1cc(Cc2ccccc2)ccn1)c1ccc2cccnc2c1O,0.05 µM,2.5 µM,2.5 µM,
O=C(O)C(=O)CC(=O)c1cccc(Cc2ccccc2)c1,0.01 µM,1.11 µM,>50 µM,
O=c1c2cc(Cc3ccccc3)ccc2oc2ccc(O)c(O)c12,0.6 µM,6 µM,3 µM,
O=C(c1cc(Cc2ccccc2)cc(CN2CCCS2(=O)=O)c1)c1ncc2cccnc2c1O,0.01 µM,0.39 µM,>12.5 µM,1170 nM
O=C(c1cccc(Cc2ccccc2)c1)c1ccc2cccnc2c1O,,5 µM,1.25 µM,
O=C(c1cccc(Cc2ccccc2)c1)c1ncc2cccnc2c1O,0.04 µM,6.2 µM,12.5 µM,
